The source made the active and inactive calls. The rule behind the calls is not given here.

Assay [1] concerns Mus musculus. The assay is described as follows: Neuroprotective activity against lesioned C57BL/6 mouse model of Parkinson's disease assessed as upregulation of Nrf2 in SNpc and striatum area at 100 mg/kg , po administered for 2 week before MPTP stimulation by Immuno histochemistry assays. It counts as functional, organism-based. Particulars: Brain, time 2.0 weeks. Put shortly:
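Prophylactic regimen in male C57BL/6 mice (n = 6): oral compound 100 mg/kg in saline 2 weeks, then MPTP-HCl 25 mg/kg i.p. in week 3. Nrf2 immunohistochemistry in striatum and SNpc, quantified as Nrf2-immunopositive density relative to total area; mean ± SD.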

Assay [2] deals with PC-12. The experiment in a line: Inhibition of H2O2-induced reactive oxygen species production in rat PC-12 cells assessed as decrease in ROS accumulation at 12.5 to 50 uM measured after pretreated for 24 hrs followed by H2O2 challenge and measured after 24 hrs by DCFH-DA probe based flow cytometry. It counts as functional, cell-based. To be noted: dose 12.5-50 µM, time 48.0 hrs. In a few lines:
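PC12 cells seeded 1 × 10⁴/well, pretreated 24 h with 12.5–100 µM compound, then 300 µM H2O2 for 24 h. Rinsed, loaded with DCFH-DA (1:1000 in serum-free medium) 15 min at room temperature in the dark, washed; fluorescence read by microscopy, plate reader ([…]) and flow cytometry; three independent experiments.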

Assay [3] addresses T1, Nuclear factor erythroid 2-related factor 2 (Rattus norvegicus) (UniProt O54968).
T1 sequence (whole entry): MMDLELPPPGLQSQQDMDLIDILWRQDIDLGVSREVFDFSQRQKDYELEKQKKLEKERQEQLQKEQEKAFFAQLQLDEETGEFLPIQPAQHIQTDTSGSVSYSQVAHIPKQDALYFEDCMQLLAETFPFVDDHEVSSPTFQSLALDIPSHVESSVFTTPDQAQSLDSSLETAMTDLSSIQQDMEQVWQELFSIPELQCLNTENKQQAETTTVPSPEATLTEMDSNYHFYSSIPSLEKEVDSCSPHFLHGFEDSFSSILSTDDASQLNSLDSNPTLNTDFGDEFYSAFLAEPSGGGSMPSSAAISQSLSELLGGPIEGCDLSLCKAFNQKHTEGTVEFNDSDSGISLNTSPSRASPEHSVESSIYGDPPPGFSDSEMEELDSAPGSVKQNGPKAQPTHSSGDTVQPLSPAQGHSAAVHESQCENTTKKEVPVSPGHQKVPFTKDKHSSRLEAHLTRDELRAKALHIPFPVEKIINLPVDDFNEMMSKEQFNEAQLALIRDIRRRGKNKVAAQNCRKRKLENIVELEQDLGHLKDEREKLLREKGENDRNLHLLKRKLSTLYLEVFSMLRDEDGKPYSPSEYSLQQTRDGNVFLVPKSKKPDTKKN
The experiment in a line: Induction of Nrf2 nuclear translocation in rat PC-12 cells assessed as Nrf2 accumulation in nucleus at 25 uM measured after 4 to 8 hrs by immunofluorescence analysis. It counts as cell-based. To be noted: filed as activator, time 4-8 hrs. In a few lines: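 PC12 cells exposed to 25 µM compound for 0, 4, 6 and 8 h; fixed in cold methanol (−20 °C, 20 min), anti-Nrf2 overnight, Dylight 594 secondary (1:500, 1 h), DAPI nuclear counterstain; imaged by fluorescence microscopy.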

For assay [4], the system named is Mus musculus. The assay is described as follows: Neuroprotective activity against lesioned C57BL/6 mouse model of Parkinson's disease assessed as increase in number of TH positive cells at 50 to 100 mg/kg , po administered for 2 week before MPTP stimulation by Immuno histochemistry assays. It counts as functional. Particulars: dose 50-100 mg/kg, time 2 weeks. In a few lines: (§1)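 Male 10-week-old C57BL/6 mice (20–23 g), n = 6/group. Prophylactic: oral compound (50 or 100 mg/kg in saline) 2 weeks, then MPTP-HCl 25 mg/kg i.p. in week 3. Therapeutic: MPTP-HCl 25 mg/kg i.p. 1 week, then oral 100 mg/kg 2 weeks. Saline vehicle. Pole/rotarod training last 3 days; TH immunohistochemistry on SNpc and striatum.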

Assay [5] has as its system PC-12. The experiment in a line: Cytoprotection activity against H2O2-induced rat PC12-shNT cell assessed as cell viability at 12.5 to 100 uM pretreated for 24 hrs followed by H2O2 challenge and measured after 24 hrs by MTT assay. The format is functional, cell-based. To be noted: dose 12.5-100 µM, time 48.0 hrs. Put shortly: (§2)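 PC12 lines made by lentiviral shRNA against rat Nrf2 (shNrf2-2) or scrambled control (shNT), selected with 0.5 mg/mL G418, knockdown confirmed by Western blot. Pretreated 24 h with 12.5, 25.0, 50.0 or 100 µM compound, then H2O2 for 24 h; viability by MTT; mean ± SD, three independent experiments.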

The test system of assay [6] is PC-12. The assay is described as follows: Cytoprotection activity against H2O2-induced rat PC12-shNrf2-2 cell assessed as cell viability at 12.5 to 100 uM pretreated for 24 hrs followed by H2O2 challenge and measured after 24 hrs by MTT assay. To be noted: dose 12.5-100 µM, time 48.0 hrs. It counts as functional, cell-based. In a few lines:
as §2

Assay [7] relates to PC-12. The experiment in a line: Inhibition of H202-induced apoptosis in rat PC-12 cells assessed as early apoptotic cells at 25 uM after 24 hrs by Annexin-V-FITC/PI-staining based flow cytometric analysis (reference value: 15.16%). The format is functional. The arrangement: scale not given: the % may be the effect or the level left. In a few lines:
(§3)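 PC12 cells seeded 2 × 10⁵/well for 24 h, pretreated 24 h with 12.5, 25, 50 or 100 µM compound, then given fresh medium containing 650 µM H2O2. Harvested cells washed in binding buffer, stained 5 min with Annexin V-FITC/PI, analysed by flow cytometry.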
In general terms: Flow cytometry measures light scatter and fluorescence of single cells or particles in a stream.

Assay [8] relates to PC-12. The experiment in a line: Inhibition of H202-induced apoptosis in rat PC-12 cells assessed as necrotic cells at 100 uM after 24 hrs by Annexin-V-FITC/PI-staining based flow cytometric analysis (reference value: 0.33%). The format is functional. The arrangement: scale not given: the % may be the effect or the level left. Put shortly:
as §3

The test system of assay [9] is PC-12. The assay is described as follows: Inhibition of H202-induced apoptosis in rat PC-12 cells assessed as early apoptotic cells at 12.5 uM after 24 hrs by Annexin-V-FITC/PI-staining based flow cytometric analysis (reference value: 15.16%). It counts as functional. Also noted: scale not given: the % may be the effect or the level left. Put shortly:
as §3

For assay [10], the system named is PC-12. The assay is described as follows: Inhibition of H202-induced apoptosis in rat PC-12 cells assessed as viable cells at 12.5 uM after 24 hrs by Annexin-V-FITC/PI-staining based flow cytometric analysis (reference value: 52.01%). It counts as functional. Particulars: read-out: Activity. In a few lines:
as §3

Assay [11] addresses T1, Nuclear factor erythroid 2-related factor 2 (Rattus norvegicus). The experiment in a line: Induction of Nrf2 nuclear translocation in rat PC-12 cells assessed as Nrf2 accumulation in nucleus at 25 uM by Western blot analysis. It counts as cell-based. Particulars: filed as activator, time 4-8 hrs, TDE = time-dependent effect. Put shortly:
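PC12 cells incubated with 25 µM compound for 4, 6 and 8 h; nuclear and cytoplasmic fractions prepared with an extraction kit; nuclear, cytosolic and total Nrf2 assessed by SDS-PAGE/PVDF Western blot. Three independent experiments.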

Assay [12] relates to Mus musculus. The assay is described as follows: Neuroprotective activity in lesioned C57BL/6 mouse model of Parkinson's disease assessed as assessed as reduction in climbing down time at 100 mg/kg, po administered for 2 week after MPTP stimulation by pole test. The format is functional. Particulars: C57BL/6, po, 336 h, read-out: INH, time 2 weeks. In a few lines:
as §1

Assay [13] concerns PC-12. The assay is described as follows: Inhibition of H202-induced apoptosis in rat PC-12 cells assessed as early apoptotic cells at 50 uM after 24 hrs by Annexin-V-FITC/PI-staining based flow cytometric analysis (reference value: 15.16%). Also noted: scale not given: the % may be the effect or the level left. The format is functional. In a few lines:
as §3

The subject of assay [14] is PC-12. The experiment in a line: Inhibition of H202-induced apoptosis in rat PC-12 cells assessed as late apoptotic cells at 12.5 uM after 24 hrs by Annexin-V-FITC/PI-staining based flow cytometric analysis (reference value: 32.5%). It counts as functional. The arrangement: scale not given: the % may be the effect or the level left. In a few lines:
as §3

For `COc1ccccc1/C=C/C=C/C(=O)N1CCCCC1`, the result (with Mus musculus [1]; in [3]; in the assay on PC-12 [5]) was Active. In the assay with PC-12 [2], the inhibition result is “Active”. Moreover, the Activity in the assay with Mus musculus [4] is 30.7%; in the assay with PC-12 [7], 12.72%; in the assay on PC-12 [8] it was 0.57%; in the assay on PC-12 [9], 12.26%; in assay [11], “Tde”; in the assay with PC-12 [13], 12.01%. Moreover, the Activity in the assay on PC-12 [14] was 26.08%. Moreover, in the assay on PC-12 [6], the outcome was inactive. The viability at 12.5 µM in the assay with PC-12 [10] worked out at 61.4%. Besides, the inhibition in vivo at 100 mg/kg in the assay on Mus musculus [12] amounted to 20.6%.

The record behind these values is ChEMBL document CHEMBL4765320, “Identification and optimization of piperine analogues as neuroprotective agents for the treatment of Parkinson's disease via the activation of Nrf2/keap1 pathway” (Eur J Med Chem, 2020).
